From ChEMBL document CHEMBL4130466, “Angeloylated Germacranolides from Daucus virgatus and Their Plasmodium Transmission Blocking Activity” (J Nat Prod, 2017)

Columns and labels:
[1] = system: Plasmodium berghei; test: Antiplasmodial activity against Plasmodium berghei CTRPp expressing GFP assessed as inhibition of early sporogonic stages development at 50 ug/ml after 24 hrs by fluorescence microscopy
[2] = system: Plasmodium berghei; test: Antiplasmodial activity against Plasmodium berghei CTRPp expressing GFP assessed as decrease in capacity of zygote to undergo ookinete maturation after 24 hrs by Zeiss fluorescence microscopy; type: functional, organism-based
Summary of the method: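 Mice were primed with phenylhydrazine 120 mg/kg ip and infected ip with 10^7 P. berghei CTRPp.GFP RBCs. Day-4 blood with >3 exflagellation centres/1000 RBCs went into pH 7.4 RPMI 1640 (100 μM xanthurenic acid, 20% FBS) with compound over a dose range. Incubation was 19 °C, 24 h. GFP zygotes and ookinetes were counted by fluorescence microscopy, with inhibition calculated against 0.1% DMSO. Wells were in triplicate, and experiments were run at least twice.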

[3] = system: HaCaT; test: Cytotoxicity against human HaCaT cells; type: cell-based
[4] = system: A-375; test: Cytotoxicity against human A375 cells; type: cell-based
[5] = system: Plasmodium berghei; test: Antiplasmodial activity against Plasmodium berghei CTRPp expressing GFP assessed as inhibition of early sporogonic stages development after 24 hrs by fluorescence microscopy

Structure (SMILES) | inhibition at 50 µg/mL [1] [%] | further results
C/C=C(/C)C(=O)O[C@]1(C)C(=O)O[C@H]2C[C@]3(C)O[C@H]3CC/C(C)=C/[C@H](OC(=O)[C@@]3(C)O[C@H]3C)[C@@H]21 | 22 to 35 | 
C/C=C(/C)C(=O)O[C@@H]1[C@H]2[C@H](C/C(C)=C/CC[C@]3(C)O[C@@H]13)OC(=O)[C@@]2(C)O | 22 to 35 | 
C=C1C[C@@H]2OC(=O)[C@@](C)(O)[C@H]2[C@@H](OC(=O)/C(C)=C\C)[C@@H]2O[C@@]2(C)CC[C@H]1OO | 22 to 35 | 
C=C1C[C@H](OC(=O)/C(C)=C\C)[C@H]2[C@H](/C=C(\C)CC[C@@H]1O)OC(=O)[C@@]2(C)O | 22 to 35 | 
C/C=C(/C)C(=O)O[C@]1(C)C(=O)O[C@H]2C/C(C)=C/CC[C@]3(C)O[C@H]3[C@H](OC(=O)[C@@]3(C)O[C@H]3C)[C@@H]21 | 22 to 35 | 
C/C=C(/C)C(=O)O[C@]1(C)C(=O)O[C@H]2C/C(C)=C/CC/C(C)=C/[C@H](OC(=O)[C@@]3(C)O[C@H]3C)[C@@H]21 | 92 | IC50 [2]: 48.4 µM; IC50 [3]: > 100 µM; IC50 [4]: > 100 µM; IC50 [5]: 82.3 µM
C=C[C@@]12COC(=O)C(=C)[C@@H]1[C@@H](O)[C@H](C(=C)C(=O)OC)[C@@H](OC(=O)C(=C)CO)C2 [VERNODALOL] |  | IC50 [5]: 19 µM
C/C=C(/C)C(=O)O[C@H]1/C=C(\C)CC[C@@H]2O[C@@]2(C)C[C@@H]2OC(=O)[C@@](C)(O)[C@@H]12 | 22 to 35 | 
